Laboratory results as given in ChEMBL document CHEMBL1130202, “Biologically active heteroarotinoids exhibiting anticancer activity and decreased toxicity” (J Med Chem, 1997).
Active and inactive are the calls of the source. The calls are words filed in the database; no cut-off is given here.

Legend:
[1] = organism: Mus musculus; test: Total dose of 10% weight loss in mice at mid dose 2; type: functional
[2] = organism: Mus musculus; test: Skin scaling in mice at mid dose 2 with Hypervitaminosis; 0/16; type: functional, organism-based
Procedure, shortened: (§1)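 Male B6D2F1 mice were dosed daily by gavage in corn oil and observed for skin scaling of the ears, mouth, nose, eyelids, feet, tail or ventral body. Results are given as affected animals over animals in the group, with the day of first observation.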

[3] = organism: Mus musculus; test: Effect of compound on serum Alkaline phosphatase levels in mice at low dose on day 65; type: functional
Procedure, shortened: (§2)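 Male B6D2F1 mice dosed daily by oral gavage in corn oil at low, mid 1, mid 2 or high dose. Blood sampled on set days (8, 29, 36, 65) for clinical chemistry, serum alkaline phosphatase and triglycerides. Group mean ± SD reported as % relative to vehicle 1; significance p < 0.05 versus corn oil vehicle.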

[4] = organism: Mus musculus; test: Skin scaling in mice at low dose with Hypervitaminosis; 0/16; type: functional, organism-based; procedure, shortened: as §1
[5] = organism: Mus musculus; test: Approximate day to 10% weight loss in mice at mid dose 1; type: functional
Procedure, shortened: (§3)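 Male B6D2F1 mice dosed daily by gavage in corn oil; body weights followed to termination (day 65, or day 25 for TTNPB 0.01/0.05 mg/kg/day groups) and compared with the matching vehicle group. Value is approximate day of onset of 10% body weight reduction versus vehicle.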

[6] = organism: Mus musculus; test: Effect of compound on thymus to body weight ratios in mice at mid dose 1 on day 65; type: functional
Procedure, shortened: (§4)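 Male B6D2F1 mice were dosed daily by gavage in corn oil, with TTNPB given at 0.1–0.8 or 0.01/0.05 mg/kg/day. Thymus-to-body weight ratio (×1000) was taken at necropsy on day 65 against vehicle 1, or on day 25 for the 0.01/0.05 groups against vehicle 2. Mean ± SD of 4–8 animals, reported as % difference from vehicle.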

[7] = organism: Mus musculus; test: Fracture incidence in mouse at mid dose 1; 0/8
[8] = organism: Mus musculus; test: Enlarged lymph in gross pathological observations in mice with hypervitaminosis A in mice at high dose with gross observations/total number of mice in group; 1/16; type: functional, organism-based
[9] = organism: Mus musculus; test: Effect of compound on thymus to body weight ratios in mice at mid dose 2 on day 65; type: functional; procedure, shortened: as §4
[10] = organism: Mus musculus; test: Approximate day to 10% weight loss in mice at low dose; type: functional; procedure, shortened: as §3
[11] = organism: Mus musculus; test: Approximate day to 10% weight loss in mice at mid dose 2; type: functional; procedure, shortened: as §3
[12] = organism: Mus musculus; test: Average number of fractures per mouse at low dose
[13] = organism: Mus musculus; test: Total dose of 10% weight loss in mice at low dose; type: functional
[14] = organism: Mus musculus; test: Effect of compound on adrenal to body weight ratios in mice at low dose on day 65; type: functional
Procedure, shortened: (§5)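 Male B6D2F1 mice dosed daily by gavage with compound in corn oil; vehicle 1 (corn oil) controls run to termination on day 65. Low, mid 1, mid 2 and high dose groups, with dosage increases partway through the study. Organ-to-body weight ratios (×1000) taken at necropsy on day 65, reported as mean ± SD for 4 to 8 animals and as % difference from vehicle.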

[15] = Mortality rate in mice in mid dose 2; type: ADME; settings: mouse, in vivo
Procedure, shortened: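 Male B6D2F1 mice given compound daily by gavage in corn oil at the stated dose levels, with corn oil vehicle controls. Deaths counted as animals found dead or sacrificed moribund, with day(s) of death recorded. Heteroarotinoid groups ran to day 65 and low-dose reference groups to day 25.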

[16] = test system: CC-B; test: Relative transcriptional activation activity relative to t-RA; type: functional, Homo sapiens
Procedure, shortened: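 CC-B reporter cells (CC-1 cervical line carrying a CAT gene under a RARE with a tk promoter) were seeded at 4×10^5 cells/well in MEM with nonessential amino acids, pyruvate and 10% FBS, the serum lots having negligible t-RA by HPLC. Triplicate cultures were screened at 10^-6 M with 0.1% DMSO final. After 48 h, CAT activity ([3H]acetyl-CoA) per mg protein was taken as treated/control and expressed relative to t-RA. Average of three experiments.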

[17] = organism: Mus musculus; test: Total dose of 10% weight loss in mice at mid dose 1; type: functional
[18] = organism: Mus musculus; test: Effect of compound on right testicle to body weight ratios in mice at mid dose 2 on day 65; type: functional; procedure, shortened: as §5
[19] = organism: Mus musculus; test: Effect of compound on serum Alkaline phosphatase levels in mice at high dose on day 36; type: functional; procedure, shortened: as §2
[20] = organism: Mus musculus; test: Enlarged spleen in Gross pathological observations in mice with hypervitaminosis A at high dose with gross observations/total number of mice in group; 0/16; type: functional, organism-based
[21] = organism: Mus musculus; test: Effect of compound on Spleen to body weight ratios in mice at mid dose 2 on day 65; type: functional; procedure, shortened: as §5
[22] = organism: Mus musculus; test: Effect of compound on serum triglycerides levels in mice at mid dose 1 on day 29; type: functional
Procedure, shortened: (§6)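 Male B6D2F1 mice were gavaged daily with compound in corn oil at low, mid 1, mid 2 or high dose. Serum triglycerides and circulating white blood cells were measured on the stated day (8, 29, 36, 65). Values are group mean ± SD expressed as % relative to corn-oil vehicle, with significance at p ≤ 0.05.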

[23] = organism: Mus musculus; test: Effect of compound on serum Alkaline phosphatase levels in mice at mid dose 2 on day 65; type: functional; procedure, shortened: as §2
[24] = organism: Mus musculus; test: Effect of compound on adrenal to body weight ratios in mice at mid dose 1 on day 65; type: functional; procedure, shortened: as §5
[25] = organism: Mus musculus; test: Total dose of 10% weight loss in mice at high dose; type: functional
[26] = organism: Mus musculus; test: Effect of compound on serum triglycerides levels in mice at high dose on day 29; type: functional; procedure, shortened: as §2
[27] = organism: Mus musculus; test: Effect of compound on serum Alkaline phosphatase levels in mice at high dose on day 65; type: functional; procedure, shortened: as §2
[28] = organism: Mus musculus; test: Calculated 30-day maximally tolerated dose based on 10% weight loss in mice at mid dose 2; type: functional
[29] = organism: Mus musculus; test: Average number of fractures per mouse at high dose
[30] = organism: Mus musculus; test: Effect of compound on Spleen to body weight ratios in mice at mid dose 1 on day 65; type: functional; procedure, shortened: as §5
[31] = organism: Mus musculus; test: Effect of compound on adrenal to body weight ratios in mice at mid dose 2 on day 65; type: functional; procedure, shortened: as §5
[32] = organism: Mus musculus; test: Effect of compound on serum triglycerides levels in mice at low dose on day 8; type: functional; procedure, shortened: as §6
[33] = organism: Mus musculus; test: Average number of fractures per mouse at mid dose 2
[34] = organism: Mus musculus; test: Effect of compound on right testicle to body weight ratios in mice at low dose on day 65; type: functional; procedure, shortened: as §5
[35] = organism: Mus musculus; test: Effect of compound on thymus to body weight ratios in mice at low dose on day 65; type: functional; procedure, shortened: as §4
[36] = organism: Mus musculus; test: Calculated 30-day maximally tolerated dose based on 10% weight loss in mice at low dose; type: functional
[37] = organism: Mus musculus; test: Calculated 30-day maximally tolerated dose based on 10% weight loss in mice at mid dose 1; type: functional
[38] = organism: Mus musculus; test: Approximate day to 10% weight loss in mice at high dose; type: functional; procedure, shortened: as §3
[39] = organism: Mus musculus; test: Calculated 30-day maximally tolerated dose based on 10% weight loss in mice at high dose; type: functional
[40] = organism: Mus musculus; test: Effect of compound on serum triglycerides levels in mice at low dose on day 29; type: functional; procedure, shortened: as §2
[41] = organism: Mus musculus; test: Effect of compound on right testicle to body weight ratios in mice at mid dose 1 on day 65; type: functional; procedure, shortened: as §5

With `CC(/C=C/C=C(\C)c1ccc2c(c1)C(C)(C)CCS2)=C\C(=O)O` the Dose [1] was greater than 828.4 mg/kg, the Activity [2] was “inactive” and the Activity [3] was 127.5. For the same compound, the Activity [4] was “inactive”, the Activity [5] was greater than 65 and the Activity [6] was 1.5. For the same compound, the Activity [7] was “inactive”, the Activity [8] was “inactive” and the Activity [9] was 1.6. The Activity [10] was greater than 65, the Activity [11] was greater than 65 and the Activity [12] was 0. The Dose [13] was greater than 207.1 mg/kg, the Activity [14] was 0.3 and the Mortality [15] was 0 day of death. The Relative activity [16] was 52, the Dose [17] was greater than 414.2 mg/kg and the Activity [18] was 2.8. The Activity [19] was 84.6, the Activity [20] was “inactive” and the Activity [21] was 2.2. The Activity [22] was 174.1, the Activity [23] was 137 and the Activity [24] was 0.3. It also gave a Dose [25] of 1016.8 mg/kg, an Activity [26] of 164.2 and an Activity [27] of 159. It also gave a Max tolerated dose [28] greater than 27.6 mg/kg, an Activity [29] of 0.3 and an Activity [30] of 2. The Activity [31] was 0.3, the Activity [32] was 97.5 and the Activity [33] was 0. The Activity [34] was 2.6, the Activity [35] was 1.7 and the Max tolerated dose [36] was greater than 6.9 mg/kg. The Max tolerated dose [37] was greater than 13.8 mg/kg, the Activity [38] was 54 and the Max tolerated dose [39] was 33.9 mg/kg. It also gave an Activity [40] of 176.4 and an Activity [41] of 3.1.
